{
  "source": "ChEMBL document CHEMBL3739279",
  "about": "“Fluorinated betulinic acid derivatives and evaluation of their anti-HIV activity” (Bioorg Med Chem Lett, 2016)",
  "key": {"[1]": {"system": "Human immunodeficiency virus 1", "experiment": "Antiviral activity against HIV-1 NL4-3 infected in MT4 cells assessed inhibition of viral replication measured on day 4 postinfection by ELISA", "type": "functional, organism-based", "settings": "Human immunodeficiency virus 1, NL4-3, MT4, 96 h", "method_in_brief": "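MT4 cells infected with HIV-1 NL4-3 at MOI 0.001 in presence of graded compound concentrations; fresh compound-containing medium added 48 h post-infection to sustain growth. Viral replication read on day 4 by p24 ELISA; EC50 = concentration giving 50% inhibition of replication.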"}, "[2]": {"experiment": "Cytotoxicity against human MT4 cells by cell-titer Glo assay", "type": "cell-based", "method_in_brief": "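MT4 cells cultured in parallel with antiviral cultures; viability read by luminescent ATP quantitation (CellTiter-Glo). CC50 = concentration reducing viability by 50%.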"}},
  "data": [
    {"smiles": "C=C(C)[C@@H]1CC[C@]2(C(=O)OCC3CCC(F)(F)CC3)CC[C@]3(C)[C@H](CC[C@@H]4[C@@]5(C)CC[C@H](OC(=O)CC(C)(C)C(=O)O)C(C)(C)[C@@H]5CC[C@]43C)[C@@H]12", "values": [
      {"measurement": "EC50", "setting": "[1]", "result": 310, "unit": "nM"},
      {"measurement": "CC50", "setting": "[2]", "result": "> 6", "unit": "µM"}
    ]},
    {"smiles": "C=C(C)[C@@H]1CC[C@]2(C(=O)O)CC[C@]3(C)[C@H](CC[C@@H]4[C@@]5(C)C[C@@H](F)[C@H](OC(=O)CC(C)(C)C(=O)O)C(C)(C)[C@@H]5CC[C@]43C)[C@@H]12", "values": [
      {"measurement": "EC50", "setting": "[1]", "result": "> 17000", "unit": "nM"},
      {"measurement": "CC50", "setting": "[2]", "result": "> 17", "unit": "µM"}
    ]},
    {"smiles": "C=C(C)[C@@H]1CC[C@]2(C(=O)O)CC[C@]3(C)[C@H](CC[C@@H]4[C@@]5(C)CC[C@H](OC(=O)CC(C)(C)C(=O)O)C(C)(C)[C@@H]5CC[C@]43C)[C@@H]12", "note": "[BEVIRIMAT]", "values": [
      {"measurement": "EC50", "setting": "[1]", "result": 75, "unit": "nM"},
      {"measurement": "CC50", "setting": "[2]", "result": "> 17", "unit": "µM"}
    ]},
    {"smiles": "C=C(CC(F)(F)F)[C@@H]1CC[C@]2(C(=O)O)CC[C@]3(C)[C@H](CC[C@@H]4[C@@]5(C)CC[C@H](OC(=O)CC(C)(C)C(=O)O)C(C)(C)[C@@H]5CC[C@]43C)[C@@H]12", "values": [
      {"measurement": "EC50", "setting": "[1]", "result": 97, "unit": "nM"},
      {"measurement": "CC50", "setting": "[2]", "result": "> 6", "unit": "µM"}
    ]},
    {"smiles": "C=C(C)[C@@H]1CC[C@]2(C(=O)OCCC3CC3)CC[C@]3(C)[C@H](CC[C@@H]4[C@@]5(C)C[C@@H](F)[C@H](OC(=O)CC(C)(C)C(=O)O)C(C)(C)[C@@H]5CC[C@]43C)[C@@H]12", "values": [
      {"measurement": "EC50", "setting": "[1]", "result": 1100, "unit": "nM"},
      {"measurement": "CC50", "setting": "[2]", "result": "> 6", "unit": "µM"}
    ]},
    {"smiles": "C=C(C)[C@@H]1CC[C@]2(C(=O)OC)CC[C@]3(C)[C@H](CC[C@@H]4[C@@]5(C)C[C@@H](C(F)(F)F)[C@H](OC(=O)CC(C)(C)C(=O)O)C(C)(C)[C@@H]5CC[C@]43C)[C@@H]12", "values": [
      {"measurement": "EC50", "setting": "[1]", "result": "> 6000", "unit": "nM"},
      {"measurement": "CC50", "setting": "[2]", "result": "> 6", "unit": "µM"}
    ]},
    {"smiles": "C=C(C)[C@@H]1CC[C@]2(C(=O)OCCc3cccc(C(F)(F)F)c3)CC[C@]3(C)[C@H](CC[C@@H]4[C@@]5(C)CC[C@H](OC(=O)CC(C)(C)C(=O)O)C(C)(C)[C@@H]5CC[C@]43C)[C@@H]12", "values": [
      {"measurement": "EC50", "setting": "[1]", "result": 3000, "unit": "nM"},
      {"measurement": "CC50", "setting": "[2]", "result": "> 5", "unit": "µM"}
    ]},
    {"smiles": "C=C(C)[C@@H]1CC[C@]2(C(=O)O)CC[C@]3(C)[C@H](CC[C@@H]4[C@@]5(C)CC[C@H](OC(=O)C(F)(F)C(F)(F)C(F)(F)C(=O)O)C(C)(C)[C@@H]5CC[C@]43C)[C@@H]12", "values": [
      {"measurement": "EC50", "setting": "[1]", "result": "> 6000", "unit": "nM"},
      {"measurement": "CC50", "setting": "[2]", "result": "> 6", "unit": "µM"}
    ]},
    {"smiles": "C=C(C)[C@@H]1CC[C@]2(C(=O)OC)CC[C@]3(C)[C@H](CC[C@@H]4[C@@]5(C)C[C@@H](F)[C@H](OC(=O)CC(C)(C)C(=O)O)C(C)(C)[C@@H]5CC[C@]43C)[C@@H]12", "values": [
      {"measurement": "EC50", "setting": "[1]", "result": "> 16000", "unit": "nM"},
      {"measurement": "CC50", "setting": "[2]", "result": "> 16", "unit": "µM"}
    ]},
    {"smiles": "C=C(C)[C@@H]1CC[C@]2(C(=O)O)CC[C@]3(C)[C@H](CC[C@@H]4[C@@]5(C)CC[C@H](OC(=O)C(F)(F)C(F)(F)C(=O)O)C(C)(C)[C@@H]5CC[C@]43C)[C@@H]12", "values": [
      {"measurement": "EC50", "setting": "[1]", "result": "> 6000", "unit": "nM"},
      {"measurement": "CC50", "setting": "[2]", "result": "> 6", "unit": "µM"}
    ]}
  ]
}
